Test results: PMC4348351 (Pest management science, 2014)

Tests used:
[1] = tested on: Culex quinquefasciatus AChE (CqAChE); assay: AChE inhibition, Ellman assay, CqAChE; assay type: biochemical; details: SR = IC50 of mosquito AChE/IC50 of An. gambiae
[2] = biological target: Aedes aegypti AChE (Ae.aAChE) (Aedes aegypti, UniProt Q6A2E2); assay: AChE inhibition, Ellman assay, Ae.aAChE; assay type: biochemical; details: SR = IC50 of mosquito AChE/IC50 of An. gambiae
[3] = tested on: Anopheles albimanus AChE (An.aAChE); assay: AChE inhibition, Ellman assay, An.aAChE; assay type: biochemical; details: SR = IC50 of mosquito AChE/IC50 of An. gambiae
[4] = biological target: Drosophila melanogaster AChE (DmAChE) (Drosophila melanogaster, UniProt P07140); assay: AChE inhibition, Ellman assay, DmAChE; assay type: biochemical; details: for SR DmAChE: SR = IC50 of agricultural insect AChE/IC50 of An.gAChE
[5] = tested on: Musca domestica AChE (MdAChE); assay type: biochemical; details: for SR MdAChE: SR = IC50 of agricultural insect AChE/IC50 of An.gAChE
O. nubilalis = assay: Topical toxicity bioassay, O. nubilalis; assay type: in vivo, Ostrinia nubilalis; details: for SR (toxicity): Selectivity Ratio = O. nubilalis LD50/An. gambiae LD50; for LD50 (95% CI) O. nubilalis: topical, L2 larvae, 24 hour mortality
Summary of the method: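 Lepidopteran larvae were ice-chilled for 3 min before 1 μL of test compound in 95% ethanol was applied to the abdomen with a handheld microapplicator. Five doses, ten larvae per dose, done three times, with an ethanol-only negative control. Food substrate was provided in netted containers.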

[6] = tested on: Anopheles quadrimaculatus AChE (An.qAChE); assay: AChE inhibition, Ellman assay, An.qAChE; assay type: biochemical; details: SR = IC50 of mosquito AChE/IC50 of An. gambiae
[7] = tested on: Apis mellifera AChE (Ap.mAChE); assay: AChE inhibition, Ellman assay, Ap.mAChE; assay type: biochemical; details: for SR Ap.mAChE: SR = IC50 of agricultural insect AChE/IC50 of An.gAChE
[8] = tested on: Plutella xylostella AChE (PxAChE); assay: AChE inhibition, Ellman assay, PxAChE; assay type: biochemical; details: for SR PxAChE: SR = IC50 of agricultural insect AChE/IC50 of An.gAChE
Ae. aegypti = assay: Topical toxicity bioassay, Ae. aegypti; assay type: in vivo, Aedes aegypti; details: adult females, 24 hour mortality
Summary of the method: (§1)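 Adult mosquitoes were chilled on ice for 3 min, then 200 nL of test compound in 95% ethanol was applied to the abdomen by handheld microapplicator. Five doses, ten insects each, repeated three times, with an ethanol-only negative control. Insects were held under netting with free access to sugar water.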

[9] = tested on: Diaphorina citri AChE (DcAChE); assay: AChE inhibition, Ellman assay, DcAChE; assay type: biochemical; details: SR = IC50 of agricultural insect AChE/IC50 of An.gAChE
[10] = tested on: Aedes albopictus AChE (Ae.bAChE); assay: AChE inhibition, Ellman assay, Ae.bAChE; assay type: biochemical; details: SR = IC50 of mosquito AChE/IC50 of An. gambiae
[11] = tested on: Ostrinia nubilalis AChE (OnAChE); assay: AChE inhibition, Ellman assay, OnAChE; assay type: biochemical; details: for SR OnAChE: SR = IC50 of agricultural insect AChE/IC50 of An.gAChE
Cu. quinquefasciatus = assay: Topical toxicity bioassay, Cu. quinquefasciatus; assay type: in vivo, Culex quinquefasciatus; details: adult females, 24 hour mortality
Summary of the method: as §1

An. gambiae = assay: Topical toxicity bioassay, An. gambiae; assay type: in vivo, Anopheles gambiae; details: adult females, 24 hour mortality
Summary of the method: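 Anopheline adults, chilled on ice for 1 min, received 200 nL of test compound in 95% ethanol on the abdomen via handheld microapplicator. Five doses × ten insects, three repeats, plus an ethanol-only control. Sugar water was freely available under netting.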

[12] = tested on: mosquito acetylcholinesterases; assay: AChE inhibition, statements across mosquito species; assay type: biochemical

SMILES: CNC(=O)Oc1cccc2c1OC(C)(C)O2 [Bendiocarb, bendiocarb]
- SR CqAChE [1]: 1.2
- SR Ae.aAChE [2]: 0.7
- SR An.aAChE [3]: 1.0
- fold more potent than propoxur, DmAChE ([4]; IC50 ratio versus propoxur): 3.9 fold
- SR DmAChE [4]: 0.2
- fold more potent than propoxur, MdAChE ([5]; IC50 ratio versus propoxur): 2.6 fold
- SR MdAChE [5]: 0.3
- fold more toxic than 1, O. nubilalis (O. nubilalis; LD50 ratio versus 1): 24 fold
- SR (toxicity) (O. nubilalis): 2
- LD50 (95% CI) O. nubilalis (O. nubilalis): 4 (2–6) aB ng/mg
- LD50 (95% CI) O. nubilalis (O. nubilalis; listed as bendiocarb): 4 ng/mg
- SR An.qAChE [6]: 0.8
- fold difference in IC50 versus propoxur, Ap.mAChE ([7]; IC50 ratio versus propoxur): 19 fold
- SR Ap.mAChE [7]: 0.3
- fold more potent than 1, PxAChE ([8]; IC50 ratio versus 1): 3 fold
- fold more potent than 5, PxAChE ([8]; IC50 ratio, 100 μM value used for 5): 461 fold
- SR PxAChE [8]: 1.3
- SR PxAChE ([8]; listed as bendiocarb): ≤ 7
- LD50 (95% CI) Ae. aegypti (Ae. aegypti): 1 (0.5–3) aA ng/mg
- SR DcAChE [9]: 0.5
- SR Ae.bAChE [10]: 0.8
- fold more potent than 1, OnAChE ([11]; IC50 ratio versus 1): 8 fold
- fold more potent than 5, OnAChE ([11]; IC50 ratio versus 5): 243 fold
- SR OnAChE [11]: 2
- LD50 (95% CI) Cu. quinquefasciatus (Cu. quinquefasciatus): 2 (1–4) aB ng/mg
- LD50 (95% CI) An. gambiae (An. gambiae): 2 (1–4) aA ng/mg

SMILES: CNC(=O)Oc1cccc2c1OC(C)(C)C2 [Carbofuran, carbofuran]
- SR CqAChE [1]: 2.3
- SR Ae.aAChE [2]: 0.9
- SR An.aAChE [3]: 1.2
- SR An.qAChE [6]: 0.9
- fold more active than bendiocarb, within each mosquito species ([12]; IC50 ratio versus bendiocarb): about 3 fold
- fold more potent than propoxur, within each mosquito species ([12]; IC50 ratio versus propoxur): approximately 10 fold
- SR Ae.bAChE [10]: 1.0

SMILES: CNC(=O)Oc1ccccc1OC(C)C [Propoxur]
- SR CqAChE [1]: 1.1
- SR Ae.aAChE [2]: 0.8
- SR An.aAChE [3]: 1.1
- SR DmAChE [4]: 0.2
- SR MdAChE [5]: 0.3
- SR (toxicity) (O. nubilalis): 14
- LD50 (95% CI) O. nubilalis (O. nubilalis): 42 (34–49) cA ng/mg
- SR An.qAChE [6]: 1.0
- SR Ap.mAChE [7]: 2
- SR PxAChE [8]: 7.5
- SR PxAChE ([8]; listed as propoxur): 7
- LD50 (95% CI) Ae. aegypti (Ae. aegypti): 3 (1–4) aA ng/mg
- SR DcAChE [9]: 2
- SR Ae.bAChE [10]: 0.8
- SR OnAChE [11]: 15
- LD50 (95% CI) Cu. quinquefasciatus (Cu. quinquefasciatus): 8 (5–11) bA ng/mg
- LD50 (95% CI) An. gambiae (An. gambiae): 3 (2–4) aA ng/mg
